By half-life is commonly meant the time in which the quantity being followed falls by half. High values mean slow loss, low ones fast loss.

Experimental findings from publication PMC3944097 (ACS chemical biology, 2013) are described below.

One series concerns the target MMP-13 (Homo sapiens, UniProt P45452). Put plainly: LC/MS analysis of probe fragmentation on incubation with MMP-13. The series is classed as biochemical. The conditions noted are these: for metabolites found after incubation with MMP-13: 2 h incubation with MMP-13, LC/MS. The method in brief:
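Test compound (1 μM) incubated with MMP-13 catalytic domain (40 nM) at 37 °C in 50 mM Tris, 10 mM CaCl2, 150 mM NaCl, 0.05% Brij35, pH 7.8. Aliquots were taken every 10 min to 60 min, then every 20 min to 120 min. Each was quenched with an equal volume of acetonitrile containing 10% HCOOH. Fragments were identified by UPLC–Q-Tof LC–MS.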

The format of series [1] is in vivo, mice. The conditions noted are these: for half-life: mouse, iv. The procedure, abridged:
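Female athymic nude mice bore SCC-7 tumours, grown from 1 × 10^6 cells injected subcutaneously into the right front flank and used at ~300 mm3. Probe was given intravenously via the tail vein. Blood was sampled at 1, 5, 15, 30, 45 and 60 min. Intact probe and the Met1/Met2 fragments were measured by HPLC–QTRAP LC–MS using a single MRM transition, with triplicate injections.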

Series [2] can be described thus: LC/MS identification of parent probe, Met1 and Met2 in tumor, plasma and liver. The series is classed as in vivo, mice. The note with it: 60 min after probe injection; for species detected in liver: liver homogenate; for species detected in liver / parent probe in plasma: LC/MS; for species detected in SCC-7 tumor: tumor homogenate, high sensitivity LC/MS. The procedure, abridged:
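Female athymic nude mice bore subcutaneous SCC-7 tumours (~300 mm3) and received probe intravenously via the tail vein. At 60 min, plasma, tumour and liver were collected. Tissues were weighed, stored in liquid nitrogen and homogenised in H2O/acetonitrile 50/50 containing 10% HCOOH. After pellet removal, extracts were lyophilised and redissolved in the same solvent. High-sensitivity LC–MS then screened for parent probe, Met1 and Met2.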

The subject of the next series is different MMPs. Put plainly: Specificity and selectivity of probes to MMP enzymes. The note with it: fluorescence activation by MMP enzymes (Figure 2a). The format is biochemical.
Series [3] relates to catalytic domain of MMP-13. Put plainly: reaction buffer. The note with it: 37 °C, up to 120 min.

With `CCN(CC)c1ccc2nc3ccc(N=Nc4ccc(N(C)CCCC(=O)NCCCC[C@H](NC(=O)CNC(=O)[C@H](CCCNC(=N)N)NC(=O)[C@@H](NC(=O)CNC(=O)[C@H](CC(C)C)NC(=O)[C@@H]5CCCN5C(=O)CNC(=O)CCCCC[N+]5=C(C=CC=CC=C6N(CC)c7ccc8c(S(=O)(=O)[O-])cc(S(=O)(=O)O)cc8c7C6(C)C)C(C)(C)c6c5ccc5c(S(=O)(=O)[O-])cc(S(=O)(=O)O)cc65)C(C)C)C(=O)NCC(=O)NCC(=O)NCCOCCOCCOCCOCCOCCOCCOCCOCCOCCOCCOCCO)cc4)cc3[n+](-c3ccccc3)c2c1` [L-MMP-P12], the “metabolites found after incubation with MMP-13” value at MMP-13 is listed as “two major fragments”. Further, the “intact probe in blood samples at 45 min after injection” value in series [1] (mice, i.v., blood, LC/MS) was “almost no intact L-MMP-P12 can be detected”. In addition, the half-life in series [1] (blood) was 7.81 ± 0.25 min. For the same compound, in series [2], the “species detected in liver” value is recorded as “only Met2 fragment could be detected”, the “parent probe in plasma” value is listed as “very little L-MMP-P12 was found” and the “species detected in SCC-7 tumor” value is given as “only Met2 was detected while no parent probe or Met1 was found”.

As to `CCN(CC)c1ccc2nc3ccc(N=Nc4ccc(N(C)CCCC(=O)NCCCC[C@@H](NC(=O)CNC(=O)[C@H](CCCNC(=N)N)NC(=O)[C@@H](NC(=O)CNC(=O)[C@H](CC(C)C)NC(=O)[C@@H]5CCCN5C(=O)CNC(=O)CCCCC[N+]5=C(C=CC=CC=C6N(CC)c7ccc8c(S(=O)(=O)[O-])cc(S(=O)(=O)O)cc8c7C6(C)C)C(C)(C)c6c5ccc5c(S(=O)(=O)[O-])cc(S(=O)(=O)O)cc65)C(C)C)C(=O)NCC(=O)NCC(=O)NCCOCCOCCOCCOCCOCCOCCOCCOCCOCCOCCOCCO)cc4)cc3[n+](-c3ccccc3)c2c1` [D-MMP-P12], the “metabolites found after incubation with MMP-13” value on MMP-13 was “only the MMP specific metabolite Met1 but not Met2 was found”. Besides, in series [1] (mice, i.v., blood samples at 1, 5, 15, 30, 45 and 60 min p.i., LC/MS), the “Met1/Met2 ratio in blood” value is listed as “much higher than that of L-MMP-P12 at all the time points examined”. In series [1] (blood), the half-life came to 29.8 ± 0.45 min. In series [2], the “species detected in liver” value is “only Met2 fragment could be detected”; the “parent probe in plasma” value is on record as “still detectable after 1 h”; the “species detected in SCC-7 tumor” value was “parent D-MMP-P12 probe, Met1 and Met2 were all detectable”. The “enzyme specificity and selectivity over different MMPs” value with different MMPs was “very similar enzyme specificity and selectivity with L-MMP-P12”.

On to GPLGVRGKGG, for which the cleaved bond result in series [3] was “Gly4-Val5, major”.

With Cy5.5-GPLGVR [Met2], on MMP-13 (incubation with MMP-13, LC/MS, late time points), the “further cleavage of metabolite by MMP-13” value is reported as “can be further cut by MMP-13 to form Met1”.
